From the M2OR odorant receptor database

Assays:
Conditions in all cases: stereoisomer not certain
OR10G2 (Homo sapiens) = molecular target: T1, OR10G2 (Homo sapiens) (UniProt Q8NGC3)
T1 sequence (whole entry): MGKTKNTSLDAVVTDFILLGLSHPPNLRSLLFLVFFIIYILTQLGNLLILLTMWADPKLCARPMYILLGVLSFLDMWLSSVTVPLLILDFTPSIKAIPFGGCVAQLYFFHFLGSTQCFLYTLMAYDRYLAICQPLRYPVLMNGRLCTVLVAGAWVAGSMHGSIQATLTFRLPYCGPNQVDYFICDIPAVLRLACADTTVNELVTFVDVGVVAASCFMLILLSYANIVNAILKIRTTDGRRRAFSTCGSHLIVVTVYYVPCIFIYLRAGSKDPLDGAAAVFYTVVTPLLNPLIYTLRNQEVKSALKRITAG
Procedure, shortened: (§1)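 Transient luciferase assays in mammalian cell lines were common, though methods varied by source. The values come from published papers and their supplementary material, with extra details from the original authors when needed. Responsive refers to a measured signal the original authors judged statistically different from baseline, and non-responsive (inactive) to the remainder.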

OR10G3 (Homo sapiens) = molecular target: T2, OR10G3 (Homo sapiens) (UniProt Q8NGC4)
T2 sequence (whole entry): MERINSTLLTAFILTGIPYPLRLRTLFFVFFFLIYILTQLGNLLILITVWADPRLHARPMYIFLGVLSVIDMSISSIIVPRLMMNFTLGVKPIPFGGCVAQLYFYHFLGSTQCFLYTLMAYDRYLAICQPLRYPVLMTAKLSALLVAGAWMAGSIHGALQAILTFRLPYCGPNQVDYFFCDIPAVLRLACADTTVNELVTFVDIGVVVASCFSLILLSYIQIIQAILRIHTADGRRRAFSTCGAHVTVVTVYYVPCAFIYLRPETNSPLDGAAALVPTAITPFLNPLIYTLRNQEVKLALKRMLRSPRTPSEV
Procedure, shortened: as §1

OR10G4 (Homo sapiens) = molecular target: T3, OR10G4 (Homo sapiens) (UniProt Q8NGN3)
T3 sequence (whole entry): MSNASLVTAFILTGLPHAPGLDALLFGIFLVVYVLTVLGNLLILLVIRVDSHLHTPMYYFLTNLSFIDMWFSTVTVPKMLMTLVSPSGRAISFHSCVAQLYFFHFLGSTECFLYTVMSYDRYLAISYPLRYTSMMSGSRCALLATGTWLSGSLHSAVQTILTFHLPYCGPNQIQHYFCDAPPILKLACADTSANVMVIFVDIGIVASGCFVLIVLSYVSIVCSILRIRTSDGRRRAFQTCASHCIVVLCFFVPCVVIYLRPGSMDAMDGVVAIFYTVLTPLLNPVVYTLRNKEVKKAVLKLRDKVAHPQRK
Procedure, shortened: as §1

OR10G6 (Homo sapiens) = molecular target: T4, OR10G6 (Homo sapiens) (UniProt Q8NH81)
T4 sequence (whole entry): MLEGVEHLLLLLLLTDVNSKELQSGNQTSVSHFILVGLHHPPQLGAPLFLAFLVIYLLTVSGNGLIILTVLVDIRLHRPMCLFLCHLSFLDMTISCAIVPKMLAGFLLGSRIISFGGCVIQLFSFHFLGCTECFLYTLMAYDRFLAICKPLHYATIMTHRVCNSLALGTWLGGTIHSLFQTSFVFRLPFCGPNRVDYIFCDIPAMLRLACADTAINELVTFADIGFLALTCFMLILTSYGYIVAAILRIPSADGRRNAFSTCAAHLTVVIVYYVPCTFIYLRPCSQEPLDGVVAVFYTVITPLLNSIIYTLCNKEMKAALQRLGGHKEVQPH
Procedure, shortened: as §1

OR10G7 (Homo sapiens) = molecular target: T5, OR10G7 (Homo sapiens) (UniProt Q8NGN6)
T5 sequence (whole entry): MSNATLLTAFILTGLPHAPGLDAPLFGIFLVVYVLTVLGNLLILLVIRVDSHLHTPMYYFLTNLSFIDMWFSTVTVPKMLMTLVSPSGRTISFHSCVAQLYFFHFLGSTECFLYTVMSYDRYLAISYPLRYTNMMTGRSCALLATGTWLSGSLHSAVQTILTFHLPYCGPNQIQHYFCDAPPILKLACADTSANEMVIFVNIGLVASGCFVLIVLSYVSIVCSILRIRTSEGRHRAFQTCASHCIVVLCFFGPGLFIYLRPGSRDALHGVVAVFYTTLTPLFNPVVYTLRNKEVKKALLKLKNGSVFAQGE
Procedure, shortened: as §1

OR10G8 (Homo sapiens) = molecular target: T6, OR10G8 (Homo sapiens) (UniProt Q8NGN5)
T6 sequence (whole entry): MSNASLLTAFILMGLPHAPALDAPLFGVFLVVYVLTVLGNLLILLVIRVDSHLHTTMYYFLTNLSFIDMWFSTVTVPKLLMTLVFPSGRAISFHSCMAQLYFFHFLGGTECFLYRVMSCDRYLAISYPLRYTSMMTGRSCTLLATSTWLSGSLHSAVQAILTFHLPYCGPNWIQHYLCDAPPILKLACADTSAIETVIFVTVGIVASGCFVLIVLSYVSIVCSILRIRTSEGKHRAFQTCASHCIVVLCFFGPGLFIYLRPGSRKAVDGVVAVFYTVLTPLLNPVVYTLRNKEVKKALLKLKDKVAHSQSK
Procedure, shortened: as §1

OR10G9 (Homo sapiens) = molecular target: T7, OR10G9 (Homo sapiens) (UniProt Q8NGN4)
T7 sequence (whole entry): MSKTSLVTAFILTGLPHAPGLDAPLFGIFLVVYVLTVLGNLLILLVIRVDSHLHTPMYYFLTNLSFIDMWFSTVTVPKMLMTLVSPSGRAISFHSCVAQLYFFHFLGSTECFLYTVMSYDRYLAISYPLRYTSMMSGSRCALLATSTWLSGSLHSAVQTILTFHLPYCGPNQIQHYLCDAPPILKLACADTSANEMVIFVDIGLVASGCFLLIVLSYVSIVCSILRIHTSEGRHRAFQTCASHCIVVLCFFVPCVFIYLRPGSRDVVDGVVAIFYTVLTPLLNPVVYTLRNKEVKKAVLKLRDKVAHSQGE
Procedure, shortened: as §1

OR10H1 (Homo sapiens) = molecular target: T8, OR10H1 (Homo sapiens) (UniProt Q9Y4A9)
T8 sequence (whole entry): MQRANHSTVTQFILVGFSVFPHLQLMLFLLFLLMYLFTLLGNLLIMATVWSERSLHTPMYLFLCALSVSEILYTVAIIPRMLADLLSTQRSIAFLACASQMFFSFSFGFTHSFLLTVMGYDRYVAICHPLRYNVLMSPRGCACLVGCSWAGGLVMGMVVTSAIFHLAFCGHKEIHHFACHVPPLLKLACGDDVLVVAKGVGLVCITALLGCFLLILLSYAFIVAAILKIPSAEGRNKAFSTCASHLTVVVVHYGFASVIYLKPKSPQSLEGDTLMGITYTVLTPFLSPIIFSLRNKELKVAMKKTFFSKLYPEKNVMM
Procedure, shortened: as §1

OR10H2 (Homo sapiens) = molecular target: T9, OR10H2 (Homo sapiens) (UniProt O60403)
T9 sequence (whole entry): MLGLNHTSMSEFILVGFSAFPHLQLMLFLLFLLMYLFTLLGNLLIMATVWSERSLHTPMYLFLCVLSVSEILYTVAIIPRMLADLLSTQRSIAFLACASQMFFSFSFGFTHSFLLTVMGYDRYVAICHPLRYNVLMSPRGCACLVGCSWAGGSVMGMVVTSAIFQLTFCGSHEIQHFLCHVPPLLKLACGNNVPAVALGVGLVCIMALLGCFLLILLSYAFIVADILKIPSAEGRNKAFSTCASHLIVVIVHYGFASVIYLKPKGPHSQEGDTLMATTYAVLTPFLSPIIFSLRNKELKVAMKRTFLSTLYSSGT
Procedure, shortened: as §1

OR10H3 (Homo sapiens) = molecular target: T10, OR10H3 (Homo sapiens) (UniProt O60404)
T10 sequence (whole entry): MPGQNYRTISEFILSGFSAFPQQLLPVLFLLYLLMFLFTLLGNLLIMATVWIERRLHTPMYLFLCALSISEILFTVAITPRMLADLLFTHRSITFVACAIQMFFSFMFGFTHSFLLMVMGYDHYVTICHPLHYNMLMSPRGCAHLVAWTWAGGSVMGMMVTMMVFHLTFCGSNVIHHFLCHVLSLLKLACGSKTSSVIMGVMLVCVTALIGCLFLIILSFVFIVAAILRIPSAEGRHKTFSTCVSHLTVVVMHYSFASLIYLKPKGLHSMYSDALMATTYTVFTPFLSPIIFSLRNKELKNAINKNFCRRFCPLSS
Procedure, shortened: as §1

Measured: odorant receptor agonist call;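 note: active if original authors judged signal statistically different from baseline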

CC(CO)CS (stereo not given)
inactive: all assays above
